According to ChEMBL document CHEMBL5038664, “Thieno[2,3-d]pyrimidine-Based Positive Allosteric Modulators of Human Mas-Related G Protein-Coupled Receptor X1 (MRGPRX1)” (J Med Chem, 2022):
Active and inactive are the calls of the source. No cut-off for these calls is given here.

Experiments:
[1] = molecular target: T1, Mas-related G-protein coupled receptor member X1 (Homo sapiens, UniProt Q96LB2); assay: Positive allosteric modulator activity at human MRGPRX1 transfected in HEK293 cells in presence of BAM8-22 by Fulo4AM dye based FLIPR assay; assay type: cell-based
T1 sequence (Q96LB2 whole entry): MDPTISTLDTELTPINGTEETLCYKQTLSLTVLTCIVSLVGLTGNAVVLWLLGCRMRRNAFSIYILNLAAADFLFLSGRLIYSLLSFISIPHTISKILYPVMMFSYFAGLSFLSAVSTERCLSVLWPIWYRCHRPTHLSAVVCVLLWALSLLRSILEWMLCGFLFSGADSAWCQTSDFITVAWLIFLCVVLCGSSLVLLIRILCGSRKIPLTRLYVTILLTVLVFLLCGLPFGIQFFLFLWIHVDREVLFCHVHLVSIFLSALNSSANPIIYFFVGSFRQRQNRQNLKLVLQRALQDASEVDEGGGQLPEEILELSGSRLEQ

[2] = Metabolic stability in mouse microsome assessed as compound remaining measured after 30 min in presence of NADPH regenerating system by LC-MS/MS analysis; assay type: ADME, Liver; conditions: microsomes, 0.5 h
[3] = Metabolic stability in mouse microsome assessed as compound remaining measured after 60 min in presence of NADPH regenerating system by LC-MS/MS analysis; assay type: ADME, Liver; conditions: microsomes, 1 h
[4] = molecular target: T1, Mas-related G-protein coupled receptor member X1; assay: Positive allosteric modulator activity at human MRGPRX1 transfected in HEK293 cells assessed as maximal efficacy in presence of BAM8-22 by Fulo4AM dye based FLIPR assay relative to control; assay type: cell-based; conditions: filed as positive allosteric modulator
[5] = Metabolic stability in human microsome assessed as compound remaining measured after 60 min in presence of NADPH regenerating system by LC-MS/MS analysis; assay type: ADME, Liver; conditions: microsomes, 1 h
[6] = Metabolic stability in human microsome assessed as compound remaining measured after 30 min in presence of NADPH regenerating system by LC-MS/MS analysis; assay type: ADME, Liver; conditions: microsomes, 0.5 h
[7] = Drug metabolism in human liver microsomes assessed as CYP450 mediated oxidation of parent compound measured after 60 mins by UPLC analysis; assay type: ADME, Microsome; conditions: 1 h
Mus musculus [8] = assay: Analgesic activity in mouse model of sciatic nerve chronic constriction injury-induced neuropathic pain assessed as increase in contralateral paw withdrawal latency at 100 mg/kg, po measured at 2 hrs post drug on day 26 post injury by Hargreaves test; assay type: functional, organism-based
Method in brief: (§1)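 Humanized MRGPRX1 mice, both sexes, 2–3 months old, 20–30 g, sciatic nerve CCI. Given 100 mg/kg orally (n=4–5/group, vehicle comparator). Heat withdrawal latency by Hargreaves test on days 12 and 26 post-CCI, compared with pre-drug and vehicle; two-way mixed-model ANOVA with Bonferroni test, mean + SD.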

Mus musculus [9] = assay: Analgesic activity in mouse model of sciatic nerve chronic constriction injury-induced neuropathic pain assessed as increase in contralateral paw withdrawal latency at 100 mg/kg, po measured at 1 and 2 hrs on day 12 post injury by Hargreaves test; assay type: functional, organism-based; conditions: time 12.0 day; method in brief: as §1
[10] = Ratio of AUClast in CD1 mouse brain to plasma at 100 mg/kg, po measured upto 6 hrs by LC-MS/MS analysis; assay type: ADME, organism-based
Method in brief: (§2)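 Male CD-1 mice (25–30 g, n=3 per time point) dosed 100 mg/kg by oral gavage in 5% dimethylacetamide/10% Cremophor EL/10% Tween80/25% PEG400/50% water. Killed at 0.25–6 h; cardiac-puncture plasma, brain and spinal cord collected. Acetonitrile extraction with losartan internal standard, LC/MS/MS; calibration 0.01–10 nmol/mL, 1/x weighting. Tissue-to-plasma ratios by AUC.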

[11] = Tmax in CD1 mouse spinal cord at 100 mg/kg, po measured upto 6 hrs by LC-MS/MS analysis; assay type: ADME, organism-based; conditions: in vivo; method in brief: as §2
[12] = Tmax in CD1 mouse plasma at 100 mg/kg, po measured upto 6 hrs by LC-MS/MS analysis; assay type: ADME, organism-based; conditions: in vivo; method in brief: as §2
[13] = Tmax in CD1 mouse brain at 100 mg/kg, po measured upto 6 hrs by LC-MS/MS analysis; assay type: ADME, organism-based; conditions: in vivo; method in brief: as §2
[14] = Acute toxicity in mouse expressing MRGPRX1 at 100 mg/kg, po measured upto 1.5 hrs by rotarod test; assay type: organism-based; conditions: in vivo
Method in brief: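 Motor coordination was measured by rotarod in naïve humanized MRGPRX1 mice after 100 mg/kg po. Performance was compared with a vehicle-treated group and with pre-treatment values.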

[15] = Acute toxicity in mouse expressing MRGPRX1 assessed as impaired exploratory activity at 100 mg/kg, po by open field test; assay type: organism-based; conditions: in vivo
Method in brief: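 Naïve humanized MRGPRX1 mice were dosed at 100 mg/kg po, with vehicle-treated mice as a parallel group. Exploratory performance in an open field test was compared with each animal's pre-drug values.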

[16] = Ratio of AUClast in CD1 mouse spinal cord to plasma at 100 mg/kg, po measured upto 6 hrs by LC-MS/MS analysis; assay type: ADME, organism-based; method in brief: as §2
Mus musculus [17] = assay: Analgesic activity in mouse model of sciatic nerve chronic constriction injury-induced neuropathic pain assessed as increase in ipsilateral paw withdrawal latency at 100 mg/kg, po measured at 2 hrs post drug on day 26 post injury by Hargreaves test; assay type: functional, organism-based; method in brief: as §1
Mus musculus [18] = assay: Analgesic activity in mouse model of sciatic nerve chronic constriction injury-induced neuropathic pain assessed as increase in ipsilateral paw withdrawal latency at 100 mg/kg, po measured at 1 and 2 hrs on day 12 post injury by Hargreaves test; assay type: functional, organism-based; conditions: time 12.0 day; method in brief: as §1
[19] = molecular target: T2, Mas-related G-protein coupled receptor member X2 (Homo sapiens) (UniProt Q96LB1); assay: Positive allosteric modulator activity at human MRGPRX2 transfected in HEK293 cells at 5 uM in presence of C48/80 by Fluo-4 AM-based FLIPR assay; assay type: cell-based
T2 sequence (whole entry): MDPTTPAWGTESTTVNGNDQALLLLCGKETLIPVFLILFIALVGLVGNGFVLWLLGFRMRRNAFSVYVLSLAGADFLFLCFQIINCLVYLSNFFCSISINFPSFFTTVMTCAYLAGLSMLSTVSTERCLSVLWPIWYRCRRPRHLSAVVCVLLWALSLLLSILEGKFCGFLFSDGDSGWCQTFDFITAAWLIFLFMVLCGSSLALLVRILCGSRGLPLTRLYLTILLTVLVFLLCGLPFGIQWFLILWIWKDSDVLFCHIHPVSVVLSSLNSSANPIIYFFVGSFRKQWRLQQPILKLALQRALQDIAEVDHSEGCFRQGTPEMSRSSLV
Method in brief: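 MRGPRX2 stably expressed in HEK293 cells; compound tested with an EC20 level of the orthosteric agonist C48/80, calcium response detected with Fluo-4 AM.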

hERG (KCNH2) = hERG (KCNH2) (Homo sapiens, UniProt Q12809); assay: Inhibition of hERG at 10 uM relative to control; assay type: toxicity
hERG (KCNH2), sequence (Q12809 whole entry): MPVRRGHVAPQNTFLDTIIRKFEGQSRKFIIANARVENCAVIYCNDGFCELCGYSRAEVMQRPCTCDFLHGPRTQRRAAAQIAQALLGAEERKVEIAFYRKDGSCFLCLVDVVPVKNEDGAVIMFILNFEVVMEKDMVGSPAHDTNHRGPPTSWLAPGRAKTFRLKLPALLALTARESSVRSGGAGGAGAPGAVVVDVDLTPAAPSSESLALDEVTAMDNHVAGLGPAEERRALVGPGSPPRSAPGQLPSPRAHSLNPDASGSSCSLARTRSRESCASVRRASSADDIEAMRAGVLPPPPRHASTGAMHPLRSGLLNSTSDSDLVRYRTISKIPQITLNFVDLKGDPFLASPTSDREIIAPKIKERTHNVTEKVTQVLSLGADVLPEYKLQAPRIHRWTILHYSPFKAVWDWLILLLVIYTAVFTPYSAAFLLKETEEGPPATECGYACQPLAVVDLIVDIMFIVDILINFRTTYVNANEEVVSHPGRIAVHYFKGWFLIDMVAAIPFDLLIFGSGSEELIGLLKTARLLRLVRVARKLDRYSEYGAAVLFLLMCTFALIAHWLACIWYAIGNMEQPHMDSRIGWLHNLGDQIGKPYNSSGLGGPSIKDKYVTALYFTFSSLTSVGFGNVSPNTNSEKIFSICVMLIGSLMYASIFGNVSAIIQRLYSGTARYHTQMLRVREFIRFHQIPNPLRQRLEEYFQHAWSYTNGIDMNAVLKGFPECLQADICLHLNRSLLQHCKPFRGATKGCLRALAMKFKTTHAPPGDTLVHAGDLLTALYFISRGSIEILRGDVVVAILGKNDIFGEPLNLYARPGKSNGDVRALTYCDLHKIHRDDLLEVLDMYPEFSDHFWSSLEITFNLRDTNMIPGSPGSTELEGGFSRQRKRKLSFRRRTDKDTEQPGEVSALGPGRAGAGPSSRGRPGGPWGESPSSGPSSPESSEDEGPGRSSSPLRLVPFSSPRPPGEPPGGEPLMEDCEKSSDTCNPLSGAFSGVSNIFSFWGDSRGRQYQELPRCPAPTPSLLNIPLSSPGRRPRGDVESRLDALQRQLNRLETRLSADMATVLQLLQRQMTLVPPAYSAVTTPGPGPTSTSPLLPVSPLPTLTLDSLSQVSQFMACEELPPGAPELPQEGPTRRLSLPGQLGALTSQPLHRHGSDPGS

[20] = Acute toxicity in mouse expressing MRGPRX1 assessed as itching by measuring spontaneous scratching bouts at 100 mg/kg, po measured upto 1 hr; assay type: organism-based; conditions: in vivo
Method in brief: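 Awake, free-moving humanized MRGPRX1 mice (human MRGPRX1 expressed in nociceptive DRG neurons in place of murine MrgprC11) were dosed orally at 100 mg/kg. Spontaneous behaviour was video-recorded for 0–1 h after dosing, and scratch bouts were counted and compared with vehicle-treated mice.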

[21] = molecular target: T1, Mas-related G-protein coupled receptor member X1; assay: Agonist activity at human MRGPRX1 expressed in HEK293 cells upto 100 uM in absence of BAM8-22 by Fluo-dye based FLIPR assay; assay type: functional, cell-based; conditions: dose microM <=100
Method in brief: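 Human MRGPRX1 stably expressed in HEK293 cells, 25,000 cells/well, 2 days. Loaded with 2 µM Fluo-4 AM and 1% Trypan Red in HBSS for 50 min at 37°C, then 10 min at room temperature. Serially diluted compound in HBSS added; FLIPR imaging 2 min, signal taken as maximum minus minimum fluorescence.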

Row | Compound | EC50 [1] | Stability [2] | Stability [3] | Emax [4] | Stability [5] | Stability [6] | other results
1 | Fc1ccccc1Oc1ncnc2scc(C(F)(F)F)c12 | 2100 nM | < 5% | < 5% | 94% | < 5% | 40% | –
2 | Cc1sc2ncnc(Oc3cccc(C(F)(F)F)c3)c2c1C | > 100000 nM | – | – | – | – | – | –
3 | Cc1sc2ncnc(Oc3ccc(C(F)(F)F)cc3)c2c1C | > 100000 nM | – | – | – | – | – | –
4 | Cc1sc2ncnc(Oc3ccccc3)c2c1C | 1600 nM | – | – | 89% | – | – | –
5 | Fc1ccccc1Oc1ncnc2sccc12 | 4200 nM | – | – | 95% | – | – | –
6 | Cc1sc2ncnc(Oc3ccc(F)cc3)c2c1C | 1100 nM | – | – | 83% | – | – | –
7 | Cc1csc2ncnc(Oc3ccccc3F)c12 | 1700 nM | – | – | 94% | – | – | –
8 | Cc1ccc(Oc2ncnc3sc(C)c(C)c23)cc1 | 2700 nM | – | – | 88% | – | – | –
9 | CC(C)(C)c1sc2ncnc(Oc3ccccc3OC(F)(F)F)c2c1-c1ccc(Cl)c(Cl)c1 | – | 58% | 25% | 114% | > 95% | > 95% | Activity (Mus musculus [8]): inactive; Activity (Mus musculus [9]): inactive; Kp at 6 h [10]: 2.2; Tmax [11]: 1 h; Tmax [12]: 1 h; Tmax [13]: 1 h; Activity [14]: Non-Toxic; Activity [15]: Non-Toxic; Kp at 6 h [16]: 12.7; Activity (Mus musculus [17]): Active; Activity (Mus musculus [18]): Active; Activity [19]: inactive; inhibition at 10 µM (hERG (KCNH2)): 50%; Activity [20]: Non-Toxic; Activity [21]: inactive
10 | CC(C)(C)c1sc2ncnc(Oc3ccccc3F)c2c1-c1ccc(F)cc1 | – | 7% | < 5% | 145% | 88% | > 95% | –

Further molecules by falling EC50 [1], results first:

Row | EC50 [1] | Stability [2] | Stability [3] | Emax [4] | Stability [5] | Stability [6] | Compound | other results
11 | 30000 nM | – | – | 55% | – | – | Cc1sc2ncnc(Oc3cccc(F)c3)c2c1C | –
12 | 25000 nM | – | – | 40% | – | – | Cc1cccc(Oc2ncnc3sc(C)c(C)c23)c1 | –
13 | 14500 nM | – | – | 88% | – | – | Cc1ccccc1Oc1ncnc2sccc12 | –
14 | 1500 nM | – | – | 90% | – | – | Cc1cc2c(Oc3ccccc3F)ncnc2s1 | –
15 | 520 nM | – | – | 95% | – | – | Cc1sc2ncnc(Oc3ccccc3C(F)(F)F)c2c1C | –
16 | 480 nM | – | – | 118% | – | – | Cc1ccccc1Oc1ncnc2sc(C)c(C)c12 | –
17 | 340 nM | 14% | < 5% | 95% | 78% | – | CC(C)(C)c1sc2ncnc(Oc3ccccc3F)c2c1-c1ccccc1 | –
18 | 320 nM | < 5% | < 5% | 105% | 61% | 75% | CC(C)(C)c1cc2c(Oc3ccccc3F)ncnc2s1 | –
19 | 230 nM | 28% | 5% | 143% | > 95% | > 95% | CC(C)(C)c1sc2ncnc(Oc3ccccc3OC(F)(F)F)c2c1-c1ccc(F)cc1 | –
20 | 220 nM | < 5% | < 5% | 112% | < 5% | < 5% | Cc1sc2ncnc(Oc3ccccc3F)c2c1C | Drug metabolism [7]: Metabolite_Detected
